Measurements taken from ChEMBL document CHEMBL1154674, “Synthesis and evaluation of three 18F-labeled aminophenylbenzothiazoles as amyloid imaging agents” (J Med Chem, 2009).
Values belong to the compound of their own block, whether it stands above or below them.

Columns and labels:
Format in all cases: ADME, organism-based, Macaca mulatta
[1] = Drug level in normal rhesus monkey thalamus assessed as standard uptake value at 81.2 MBq, iv after 145 mins by microPET; details: in vivo
[2] = Drug level in normal rhesus monkey parietal cortex assessed as standard uptake value at 81.2 MBq, iv after 47.5 mins by microPET; details: in vivo
[3] = Drug level in normal rhesus monkey thalamus assessed as standard uptake value at 81.2 MBq, iv after 12 mins by microPET; details: in vivo, 0.2 h
[4] = Drug level in normal rhesus monkey frontal cortex assessed as standard uptake value at 81.2 MBq, iv after 105 mins by microPET; details: in vivo, 1.75 h
Procedure, shortened: (§1)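 Single normal rhesus monkey; each tracer given iv via the vena saphena, with 1 day between tracer injections. Dynamic μPET ran 180 min (5×60 s, 5×120 s, 9×300 s, 12×600 s). Images were reconstructed by filtered back projection with a RAMP filter. Regional time-activity curves were expressed as SUV.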

[5] = Drug level in normal rhesus monkey cerebellum assessed as standard uptake value at 81.2 MBq, iv after 145 mins by microPET; details: in vivo
Procedure, shortened: (§2)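 One normal rhesus monkey, each tracer given iv via the vena saphena (81.2, 96.3 or 109.4 MBq), with 1 day between tracer injections. Dynamic brain μPET over 180 min used frames of 5 × 60 s, 5 × 120 s, 9 × 300 s and 12 × 600 s. Images were reconstructed by filtered back projection with a RAMP filter. Regional time-activity curves were expressed as SUV.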

[6] = Drug level in normal rhesus monkey cerebellum assessed as standard uptake value at 81.2 MBq, iv after 8 mins by microPET; details: in vivo; procedure, shortened: as §2
[7] = Drug level in normal rhesus monkey parietal cortex assessed as standard uptake value at 96.3 MBq, iv after 42.5 mins by microPET; details: in vivo
[8] = Drug level in normal rhesus monkey parietal cortex assessed as standard uptake value at 96.3 MBq, iv after 165 mins by microPET; details: in vivo, 2.75 h
[9] = Drug level in normal rhesus monkey thalamus assessed as standard uptake value at 96.3 MBq, iv after 52.5 mins by microPET; details: in vivo, 0.875 h
[10] = Drug level in normal rhesus monkey cerebellum assessed as standard uptake value at 96.3 MBq, iv after 47.5 mins by microPET; details: in vivo; procedure, shortened: as §2
[11] = Drug level in normal rhesus monkey pons assessed as standard uptake value at 109.4 MBq, iv after 0.375 mins by microPET; details: in vivo, 22 s
[12] = Drug level in normal rhesus monkey pons assessed as standard uptake value at 109.4 MBq, iv after 32.5 mins by microPET; details: in vivo
[13] = Drug level in normal rhesus monkey pons assessed as standard uptake value at 109.4 MBq, iv after 75 mins by microPET; details: in vivo, 1.25 h
[14] = Drug level in normal rhesus monkey cerebellum assessed as standard uptake value at 109.4 MBq, iv after 15.5 mins by microPET; details: in vivo
[15] = Drug level in normal rhesus monkey cerebellum assessed as standard uptake value at 109.4 MBq, iv after 52.5 mins by microPET; details: in vivo, 0.875 h
Procedure, shortened: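 One normal rhesus monkey received each tracer via the vena saphena, with 1 day between injections. Dynamic μPET ran 180 min for 18F tracers (5×60 s, 5×120 s, 9×300 s, 12×600 s) and 90 min for the 11C tracer (5×60 s, 5×120 s, 9×300 s, 3×600 s). Filtered back-projection reconstruction (RAMP filter) was used. Time-activity curves were drawn to give regional SUV.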

[16] = Drug level in normal rhesus monkey frontal cortex assessed as standard uptake value at 109.4 MBq, iv after 0.875 mins by microPET; details: in vivo, 52 s
[17] = Drug level in normal rhesus monkey frontal cortex assessed as standard uptake value at 109.4 MBq, iv after 4.5 mins by microPET; details: in vivo, 0.075 h; procedure, shortened: as §2
[18] = Drug level in normal rhesus monkey frontal cortex assessed as standard uptake value at 109.4 MBq, iv after 93 mins by microPET; details: in vivo, 1.55 h
[19] = Drug level in normal rhesus monkey thalamus assessed as standard uptake value at 109.4 MBq, iv after 0.875 mins by microPET; details: in vivo, 52 s
[20] = Drug level in normal rhesus monkey cerebellum assessed as standard uptake value at 109.4 MBq, iv after 4.5 mins by microPET; details: in vivo, 0.075 h; procedure, shortened: as §1
[21] = Drug level in normal rhesus monkey frontal cortex assessed as standard uptake value at 109.4 MBq, iv after 123 mins by microPET; details: in vivo, 2.05 h
[22] = Drug level in normal rhesus monkey white matter assessed as standard uptake value at 109.4 MBq, iv after 3.5 mins by microPET; details: in vivo
[23] = Drug level in normal rhesus monkey white matter assessed as standard uptake value at 109.4 MBq, iv after 9.5 mins by microPET; details: in vivo
[24] = Drug level in normal rhesus monkey parietal cortex assessed as standard uptake value at 109.4 MBq, iv after 42.5 mins by microPET; details: in vivo
[25] = Drug level in normal rhesus monkey parietal cortex assessed as standard uptake value at 109.4 MBq, iv after 63 mins by microPET; details: in vivo, 1.05 h
[26] = Drug level in normal rhesus monkey frontal cortex assessed as standard uptake value at 152.9 MBq, iv after 4.5 mins by microPET; details: in vivo, 0.075 h
Procedure, shortened: (§3)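 Single normal rhesus monkey; tracer given iv via the vena saphena, 1 day apart from the other tracer injections. Dynamic μPET ran 90 min (5×60 s, 5×120 s, 9×300 s, 3×600 s). Images were reconstructed by filtered back projection with a RAMP filter. Regional time-activity curves were expressed as SUV.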

[27] = Drug level in normal rhesus monkey frontal cortex assessed as standard uptake value at 152.9 MBq, iv after 42.5 mins by microPET; details: in vivo; procedure, shortened: as §3
[28] = Drug level in normal rhesus monkey white matter assessed as standard uptake value at 152.9 MBq, iv after 0.5 mins by microPET; details: in vivo
[29] = Drug level in normal rhesus monkey white matter assessed as standard uptake value at 152.9 MBq, iv after 3.5 mins by microPET; details: in vivo
[30] = Drug level in normal rhesus monkey white matter assessed as standard uptake value at 152.9 MBq, iv after 12 mins by microPET; details: in vivo, 0.2 h
[31] = Drug level in normal rhesus monkey white matter assessed as standard uptake value at 152.9 MBq, iv after 17.5 mins by microPET; details: in vivo
[32] = Drug level in normal rhesus monkey white matter assessed as standard uptake value at 152.9 MBq, iv after 52.5 mins by microPET; details: in vivo, 0.875 h
[33] = Drug level in normal rhesus monkey thalamus assessed as standard uptake value at 152.9 MBq, iv after 0.5 mins by microPET; details: in vivo
[34] = Drug level in normal rhesus monkey thalamus assessed as standard uptake value at 152.9 MBq, iv after 75 mins by microPET; details: in vivo, 1.25 h
[35] = Drug level in normal rhesus monkey pons assessed as standard uptake value at 152.9 MBq, iv after 14 mins by microPET; details: in vivo
[36] = Drug level in normal rhesus monkey parietal cortex assessed as standard uptake value at 152.9 MBq, iv after 8 mins by microPET; details: in vivo

SUV [1]: 4.916
SUV [2]: 3.676
SUV [3]: 4.684
SUV [4]: 4.68
SUV [5]: 1.602
SUV [6]: 2.781
SMILES: CNc1ccc2nc(-c3ccc([18F])cc3)sc2c1

SUV [7]: 1.79
SUV [8]: 1.18
SUV [9]: 2.26
SUV [10]: 1.23
SMILES: CN(C)c1ccc2nc(-c3ccc([18F])cc3)sc2c1

SUV [11]: 0.4
SUV [12]: 4.74
SUV [13]: 4.79
SUV [14]: 4.94
SUV [15]: 3.38
SUV [16]: 1.73
SUV [17]: 5.43
SUV [18]: 4.25
SUV [19]: 2.43
SUV [20]: 6.13
SUV [21]: 4.13
SUV [22]: 2.22
SUV [23]: 2.99
SUV [24]: 4.54
SUV [25]: 4.18
SMILES: Nc1ccc2nc(-c3ccc([18F])cc3)sc2c1

SUV [26]: 2.11
SUV [27]: 0.84
SUV [28]: 0.038
SUV [29]: 1.053
SUV [30]: 1.434
SUV [31]: 1.328
SUV [32]: 0.937
SUV [33]: 0.038
SUV [34]: 0.731
SUV [35]: 2.04
SUV [36]: 2.207
SMILES: [11CH3]Nc1ccc(-c2nc3ccc(O)cc3s2)cc1 [PITTSBURGH COMPOUND B]
